Active and inactive are the calls of the source. The calls are words filed in the database; no cut-off is given here.

The text below walks through data of ChEMBL document CHEMBL1137668, “Activities of several classes of acyclic nucleoside phosphonates against camelpox virus replication in different cell culture models” (Antimicrob Agents Chemother, 2007).

The nature of series [1]: Selectivity index, ratio of CC50 for HEL299 cells to EC50 for Camelpox virus CML14 infected in HEL299 cells. Particulars: human, hel 299. It is filed as toxicity, cell-based, HEL 299.
The subject of series [2] is Camelpox virus. The series can be described thus: Antiviral activity against Camelpox virus CML14 infected in HEL299 cells assessed as complete inhibition of viral replication at 0.4 uM after 6 days postinfection by virus yield reduction assay. It is filed as functional, organism-based. Particulars: HEL 299.
Series [3] can be described thus: Cytotoxicity against differentiated epithelium of human PHK raft culture at 38 uM after 4 days by Z1 Coulter counting analysis. The settings on record: 96 h.
Series [4] can be described thus: Cytotoxicity against HEL299 cells after 4 days by Z1 Coulter counting analysis. The class given is cell-based, HEL 299. Particulars: human, hel 299, 96 h. The procedure, abridged: (§1)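 Cell growth inhibition: HEL cells were seeded at 3.5 × 10³ per well and PHKs at 5 × 10³ per well. Serial dilutions were added in duplicate after 1 day (HEL) or 3 days (PHK). After 4 days with compound, cells were trypsinized and counted with a Coulter counter (8 μm lower limit). CC50 is the concentration reducing growth by 50%, mean ± SD of at least two experiments.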

Series [5] has as its system Camelpox virus. The series can be described thus: Antiviral activity against Camelpox virus CML1 infected in HEL299 cells assessed as complete inhibition of viral replication at 0.4 uM after 6 days postinfection by virus yield reduction assay. The class given is functional, organism-based. Particulars: HEL 299.
The test system of series [6] is Camelpox virus. In words: Antiviral activity against Camelpox virus CML14 infected in human PHK assessed as reduction in viral titer after 6 days postinfection by virus yield reduction assay. It is filed as functional.
Series [7] concerns Camelpox virus. In words: Antiviral activity against Camelpox virus CML1 infected in human PHK raft culture assessed as inhibition of virus-induced cytopathic effect at 9 uM after 7 days postinfection. The class given is functional, organism-based.
Series [8] is described as follows: Cytotoxicity against human PHK after 4 days by Z1 Coulter counting analysis. Particulars: 96 h. The procedure, abridged:
as §1

Series [9] deals with Camelpox virus. The series can be described thus: Antiviral activity against Camelpox virus CML1 infected in human PHK assessed as complete inhibition of viral replication at 4 uM after 6 days postinfection by virus yield reduction assay. The class given is functional, organism-based.
Series [10] is described as follows: Selectivity index, ratio of CC50 for HEL299 cells to EC50 for Camelpox virus CML1 infected in HEL299 cells. It is filed as toxicity, cell-based, HEL 299. The settings on record: human, hel 299.
Series [11] deals with Camelpox virus. The series can be described thus: Antiviral activity against Camelpox virus CML14 infected in HEL299 cells assessed as reduction in viral titer after 6 days postinfection by virus yield reduction assay. It is filed as functional. Particulars: HEL 299.
Series [12] relates to Camelpox virus. In words: Antiviral activity against Camelpox virus CML14 infected in human PHK assessed as complete inhibition of viral replication at 4 uM after 6 days postinfection by virus yield reduction assay. The class given is functional, organism-based.
In series [13] the test system is Camelpox virus. The series can be described thus: Antiviral activity against Camelpox virus CML1 infected in human PHK assessed as reduction in viral titer after 6 days postinfection by virus yield reduction assay. The class given is functional.
In series [14] the test system is Camelpox virus. In words: Antiviral activity against Camelpox virus CML1 infected in human PHK raft culture assessed as inhibition of viral replication at 38 uM after 7 days postinfection by virus yield reduction assay. The class given is functional, organism-based.

As a reminder, the CC50 is the concentration at which the toxic effect on the cells reaches its halfway point. In the case of `CCCCCCCCCCCCCCCCOCCO[PH]1(O)CO[C@@H](Cn2c(N)ncnc2=O)CO1`, the “Ratio CC50/IC50” value in [1] is given as 12; in [10] it was 10. For the same molecule, the result in the series on Camelpox virus [2], in the series with Camelpox virus [5], in the series with Camelpox virus [9], in the series on Camelpox virus [12] and in the series on Camelpox virus [14] was Active. The Activity entry in series [3] was “Toxic”; with Camelpox virus [6] it was “Dose-dependent effect”; in the series on Camelpox virus [11], “Dose-dependent effect”; in the series on Camelpox virus [13], “Dose-dependent effect”. Further, the CC50 in series [4] amounted to 79 µM; in series [8], 54 µM. In addition, the result with Camelpox virus [7] was inactive.
